This is an account of results in paper PMC9973464 (Haematologica, 2022).

One data set concerns R/R AML patients. The conditions noted are these: cited from earlier work.
In a further data set the test system is human platelets. Nature of the data set: In vitro platelet aggregation assay in platelet rich plasma. It is filed as cell-based.
Data set [1] relates to patients with R/R AML. Nature of the data set: Phase Ib dose-escalation trial of oral mivavotinib: safety, DLT, MTD/RP2D. It is filed as in vivo, human.
For data set [2], the system named is patients with R/R AML. Nature of the data set: Phase Ib trial: response and antileukemic activity. It counts as in vivo, human. The essentials:
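Multicenter, open-label phase Ib dose escalation (3+3) of oral single agent given QD or BID in 28-day cycles until progression or unacceptable toxicity. Started at 60 mg QD with 20 mg increments. Response was judged by Revised IWG AML criteria, with modifications.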

For another data set, the system named is lymphoma patients. The conditions noted are these: target SYK; cited from earlier work.
In the next data set the target is T1, FLT3 (Homo sapiens, UniProt P36888).
T1 sequence (P36888 610-943 limits assumed): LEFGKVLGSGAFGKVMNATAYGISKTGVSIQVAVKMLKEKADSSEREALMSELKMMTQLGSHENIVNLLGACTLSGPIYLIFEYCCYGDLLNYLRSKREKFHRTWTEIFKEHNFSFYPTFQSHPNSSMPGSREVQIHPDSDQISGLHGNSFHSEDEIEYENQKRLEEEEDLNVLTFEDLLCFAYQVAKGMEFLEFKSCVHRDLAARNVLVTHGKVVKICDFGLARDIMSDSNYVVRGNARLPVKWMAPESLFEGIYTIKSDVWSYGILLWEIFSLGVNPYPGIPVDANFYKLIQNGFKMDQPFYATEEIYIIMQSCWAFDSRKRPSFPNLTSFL
Nature of the data set: Plasma inhibitory activity. It is filed as cell-based. The essentials: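 Steady-state trough plasma was drawn before dosing on Cycle 1 day 15. An FLT3-ITD-expressing AML cell line was incubated in this plasma. FLT3 phosphorylation was quantified against baseline plasma and reported as % of baseline. Drug level in the same sample was measured by mass spectrometry. Reference curve: normal donor plasma spiked with test compound, Molm-14 cells 1 h, immunoblot for pFLT3.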

The test system of another data set is FLT3 isoforms. The conditions noted are these: evaluation of additional kinases; cited from earlier work.
In another data set the test system is dogs. Nature of the data set: Pre-clinical toxicology study, daily oral gavage, dogs. It counts as in vivo. As to conditions: daily oral gavage for 14 days to 3 months.
The test system of a further data set is rats. The data set is described as follows: Pre-clinical toxicology study, daily oral gavage, rats. It counts as in vivo. As to conditions: daily oral gavage for 14 days to 3 months.
The nature of data set [3]: Phase Ib trial: plasma pharmacokinetics. It is filed as in vivo, human.

Several values for one entry are separate records, joined by “and”; a condition that tells them apart may be missing. Equal entries are not always repeated. Bounds are passed on as bounds.

Usually Cmax stands for the highest concentration seen after dosing. Broadly, the Tmax is the time from dosing to the highest level.

Regarding `CCc1nc(C(N)=O)c(Nc2ccc(N3CCC(N4CCN(C)CC4)CC3)c(OC)c2)nc1NC1CCOCC1` [gilteritinib], the “median time to achieve best response” value with R/R AML patients is 48 days.

`Cn1cc(-c2nc(N[C@@H]3CCCC[C@@H]3N)c(F)c3c2C(=O)NC3)cn1` [mivavotinib]: the “effect on platelet aggregation caused by adenosine diphosphate” value with human platelets was “prevented aggregation”. In addition, in the data set on human platelets (1.07 µM mivavotinib), the “effect on platelet aggregation caused by collagen” value is “prevented aggregation”. For the same compound, the “inhibition of platelet aggregation” value in the data set with human platelets (0.107 mM mivavotinib) is “not observed”. In the data set with human platelets (10.7 mM mivavotinib, collagen (2 mg/mL)), the “effect on platelet aggregation caused by collagen” value is given as “prevented aggregation”. Besides, in the data set on patients with R/R AML [1] (60 mg BID, 8 patients), the DLT result is reported as “No episodes of DLT were observed”. Further, the “drug-related SAE gastric hemorrhage” value with patients with R/R AML [1] (3 patients, who received 80 mg BID) was found to be 7%. For the same compound, the “maximum tolerated dose (MTD), BID dosing regimen” value with patients with R/R AML [1] (BID dosing regimen) is on record as 60 mg BID. Besides, the “recommended phase II dose (RP2D)” value in the data set with patients with R/R AML [1] (QD dosing regimen) is given as 140 mg QD. Moreover, the “maximum tolerated dose (MTD), QD dosing regimen” value with patients with R/R AML [1] (QD dosing up to 160 mg QD, per protocol) was “not reached”. The same compound displayed an on-study deaths with patients with R/R AML [1] (after informed consent and ≤28 days after last dose) of 26. For the same compound, in the data set with patients with R/R AML [1] (all 43 patients), the “patients with ≥1 TEAE assessed by the investigator as related to mivavotinib” value stood at 84%. In addition, in the data set with patients with R/R AML [1] (all doses), the “intracranial bleeding considered grade ≥3” value was 4 patients, the “patients with GI tract bleeding considered grade ≥3” value is on record as 7 patients, the “patients with GI-related or central nervous system-related bleeding event leading to study discontinuation” value came to 9 patients and the “patients with bleeding involving the GI tract” value was “Thirteen”. Besides, in the data set with patients with R/R AML [1] (all doses), the “patients with intracranial bleeding” value is reported as “Seven”. Also, in the data set with patients with R/R AML [1] (all patients), the “patients who discontinued mivavotinib due to a TEAE” value is reported as 67% and the “patients with drug-related SAE” value stood at 28%. Also, the “bleeding events leading to discontinuation considered related to mivavotinib” value with patients with R/R AML [1] (of 9 patients) is reported as 5. In the data set on patients with R/R AML [1] (of eleven patients with grade ≥3 bleeding events), the “fatal grade ≥3 bleeding events” value came out at 2. Besides, in the data set on patients with R/R AML [1] (range -1 to 262), the “median day of occurrence of all bleeding events” value amounted to 22 days. Further, the “reduction in marrow blast percentage, range” value with patients with R/R AML [2] (13 patients with FLT3 mutations) is recorded as 22.5-98.6%. In the data set with patients with R/R AML [2] (33 response-evaluable patients), the “patients with PD” value is 5, the “patients with clinical benefit despite PD” value is given as 4 and the “patients with stable disease” value is listed as 19. Besides, in the data set on patients with R/R AML [2] (43 patients enrolled), the “complete responses (4 with incomplete count recovery)” value turned out to be 5. Further, in the data set with patients with R/R AML [2] (BID dosing), the “patients with a ≥50% reduction in peripheral blast count from baseline” value (shortened to “patients with a ≥50% reduction”) was 9 of 12. For the same compound, the “patients with a ≥50% reduction” value in the data set on patients with R/R AML [2] (QD dosing) was 12 of 21. In the data set on patients with R/R AML [2] (across all dose levels), the “patients with a ≥50% reduction” value was 21 of 33. Also, the “objective responses with incomplete count recovery (CRi)” value in the data set with patients with R/R AML [2] (of 19 patients with FLT3 mutations treated at 120, 140, or 160 mg QD or BID) worked out at 3. In addition, in the data set on lymphoma patients, the “dose identified for expansion” value was 100 mg QD. Further, the “in vivo FLT3 inhibition by PIA, comparison of dose levels” value on FLT3 (80 mg BID, trough plasma) is reported as “most effective FLT3 inhibition”. For the same compound, the “consistent or sustained 90% FLT3 inhibition” value at FLT3 (140 mg QD or 60 mg BID) is “neither selected RP2D, 140 mg QD or 60 mg BID, achieved a consistent or sustained 90% FLT3 inhibition”. Moreover, the FLT3 inhibition entry on FLT3 (140 mg QD, by Cycle 1 day 15, initial evidence) was “at least 90%”. Moreover, in the data set on FLT3 isoforms, the “activity against FLT3 isoforms” value is 1.6 to 7.6 ng/mL. In addition, in the data set on dogs, the “dose at which GI mucosal hemorrhage was dose limiting” value is given as no less than 10 mg/kg and the “dose at which GI mucosal hemorrhage was present” value is given as no less than 3 mg/kg. The “dose at which GI mucosal hemorrhage was present” value in the data set on rats is reported as no less than 30 mg/kg. Besides, the “dose proportionality of plasma exposure” value in data set [3] (dose ranges studied, 60-160 mg QD or 60-80 mg BID) is reported as “generally dose proportional”. Besides, the Cmax in data set [3] (human, plasma, oral, 140 mg) was 574 ng/mL and 1.07 µM. In addition, in [3] (human, plasma, po), the Tmax was 1 to 3 h.
